Measurements from PMC6978834 (ACS Central Science, 2019).

Tests used:
P. falciparum NF54 = format: cell-based; settings: Plasmodium falciparum, NF54, read-out: IC50 P. falciparum proliferation
Method in brief: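 Asynchronous asexual P. falciparum NF54 cultures grown by a standard protocol. Proliferation IC50 determined with DHA as positive and DMSO as negative control. Values are mean IC50 ± SD of at least two independent experiments run in triplicate.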

[1] = system: P. falciparum NF54 synchronized asexual parasites; assay: Stage-specificity during the asexual cell cycle; format: cell-based, Plasmodium falciparum; settings: 6 h; data not shown
Method in brief: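 NF54 synchronized to 0–3 hpi by gelatin flotation, then 5% D-sorbitol 3 h later. Plated at 2% hematocrit, 0.5% starting parasitemia. 6 h exposure at 1×, 3× or 10× IC50 starting at 0, 6, 12, 18, 24, 30, 36 or 42 hpi, then cells washed in RPMI and recultured. Giemsa-smear parasitemia at 72 h post-synchronization; survival relative to DMSO. Three independent experiments, one well each; unpaired t test versus DMSO.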

SMILES	IC50 (P. falciparum NF54) [nM]	activity on the ring stages [1]
C[C@H]1[C@@H](O)O[C@@H]2O[C@@]3(C)CC[C@H]4[C@H](C)CC[C@@H]1[C@@]24OO3 [dihydroartemisinin (DHA), dihydroartemisinin]	5 ± 1	–
Clc1ccc2c(N3CCN(CCCN4CCN(c5ccnc6cc(Cl)ccc56)CC4)CC3)ccnc2c1 [piperaquine]	–	not active
